Test results taken from ChEMBL document CHEMBL5058577, “EUbOPEN Chemogenomics Library 2 (Multiplex)” (2022).

Tested on: Fibroblast
Assay: Multiplex assay against human fibroblast
Format: toxicity, cell-based
Outline: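 With compound added, live cells were imaged on a CQ1 microscope at 37°C and 5% CO2; staining with Hoechst33342, BioTracker Green Microtubule Cytoskeleton Dye, MitoTracker Red and Annexin V Alexa Fluor 680 had been done at seeding. The CellPathfinder machine-learning gating scheme split cells into Hoechst high-intensity objects or normal cells, normal cells into healthy, pyknosed or fragmented nuclei, and pyknosed cells into mitotic or apoptotic. The tubulin, mitochondrial-mass and membrane-permeability phenotypes are per cents of healthy-nucleus cells.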

[1] = 12 h, 1 µM, compound concentration 1 uM, replicate 1
[2] = 12 h, 1 µM, compound concentration 1 uM, replicate 2
[3] = 12 h, 10 µM, compound concentration 10 uM, replicate 1
[4] = 12 h, 10 µM, compound concentration 10 uM, replicate 2
[5] = 24 h, 1 µM, compound concentration 1 uM, replicate 1
[6] = 24 h, 1 µM, compound concentration 1 uM, replicate 2
[7] = 24 h, 10 µM, compound concentration 10 uM, replicate 1
[8] = 24 h, 10 µM, compound concentration 10 uM, replicate 2
[9] = 48 h, 1 µM, compound concentration 1 uM, replicate 1
[10] = 48 h, 1 µM, compound concentration 1 uM, replicate 2
[11] = 48 h, 10 µM, compound concentration 10 uM, replicate 1
[12] = 48 h, 10 µM, compound concentration 10 uM, replicate 2

COc1ccccc1N1CCN(C[C@@H](C(=O)NC(C)(C)C)c2ccccc2)CC1.Cl.Cl
Population Apoptotic (%) [1]: 43% | Population Fragmented Nuclei (%) [1]: 12% | Population Healthy Nuclei (%) [1]: 70% | Population Hoechst High Intensity Objects (%) [1]: 2% | Population Membrane Permeable-Phenotype (%) [1]: 0% | Population Mitochondria Different-Phenotype (%) [1]: 8% | Population Mitotic Cells (%) [1]: 56% | Population Normal (%) [1]: 97% | Population Pyknosed Nuclei (%) [1]: 16% | Population Tubulin-Different-Phenotype (%) [1]: 37% | Total Cell Count [1]: 141 | Population Apoptotic (%) [2]: 40% | Population Fragmented Nuclei (%) [2]: 25% | Population Healthy Nuclei (%) [2]: 43% | Population Hoechst High Intensity Objects (%) [2]: 5% | Population Mitochondria Different-Phenotype (%) [2]: 4% | Population Mitotic Cells (%) [2]: 60% | Population Normal (%) [2]: 94% | Population Pyknosed Nuclei (%) [2]: 30% | Population Tubulin-Different-Phenotype (%) [2]: 43% | Total Cell Count [2]: 155 | Population Apoptotic (%) [3]: 50% | Population Fragmented Nuclei (%) [3]: 20% | Population Healthy Nuclei (%) [3]: 59% | Population Hoechst High Intensity Objects (%) [3]: 5% | Population Membrane Permeable-Phenotype (%) [3]: 1% | Population Mitochondria Different-Phenotype (%) [3]: 20% | Population Mitotic Cells (%) [3]: 50% | Population Normal (%) [3]: 94% | Population Pyknosed Nuclei (%) [3]: 20% | Population Tubulin-Different-Phenotype (%) [3]: 66% | Total Cell Count [3]: 134 | Population Apoptotic (%) [4]: 48% | Population Fragmented Nuclei (%) [4]: 32% | Population Healthy Nuclei (%) [4]: 42% | Population Membrane Permeable-Phenotype (%) [4]: 6% | Population Mitochondria Different-Phenotype (%) [4]: 12% | Population Mitotic Cells (%) [4]: 51% | Population Pyknosed Nuclei (%) [4]: 24% | Population Tubulin-Different-Phenotype (%) [4]: 70% | Total Cell Count [4]: 116 | Population Apoptotic (%) [5]: 50% | Population Fragmented Nuclei (%) [5]: 12% | Population Healthy Nuclei (%) [5]: 73% | Population Hoechst High Intensity Objects (%) [5]: 2% | Population Membrane Permeable-Phenotype (%) [5]: 0% | Population Mitochondria Different-Phenotype (%) [5]: 15% | Population Mitotic Cells (%) [5]: 50% | Population Normal (%) [5]: 97% | Population Pyknosed Nuclei (%) [5]: 14% | Population Tubulin-Different-Phenotype (%) [5]: 32% | Total Cell Count [5]: 143 | Population Fragmented Nuclei (%) [6]: 24% | Population Healthy Nuclei (%) [6]: 55% | Population Hoechst High Intensity Objects (%) [6]: 3% | Population Membrane Permeable-Phenotype (%) [6]: 8% | Population Mitochondria Different-Phenotype (%) [6]: 3% | Population Normal (%) [6]: 96% | Population Pyknosed Nuclei (%) [6]: 19% | Population Tubulin-Different-Phenotype (%) [6]: 50% | Total Cell Count [6]: 151 | Population Apoptotic (%) [7]: 83% | Population Fragmented Nuclei (%) [7]: 19% | Population Healthy Nuclei (%) [7]: 65% | Population Hoechst High Intensity Objects (%) [7]: 8% | Population Membrane Permeable-Phenotype (%) [7]: 0% | Population Mitochondria Different-Phenotype (%) [7]: 37% | Population Mitotic Cells (%) [7]: 16% | Population Normal (%) [7]: 91% | Population Pyknosed Nuclei (%) [7]: 14% | Population Tubulin-Different-Phenotype (%) [7]: 63% | Total Cell Count [7]: 132 | Population Apoptotic (%) [8]: 40% | Population Fragmented Nuclei (%) [8]: 39% | Population Healthy Nuclei (%) [8]: 41% | Population Hoechst High Intensity Objects (%) [8]: 3% | Population Membrane Permeable-Phenotype (%) [8]: 8% | Population Mitochondria Different-Phenotype (%) [8]: 8% | Population Mitotic Cells (%) [8]: 59% | Population Normal (%) [8]: 96% | Population Pyknosed Nuclei (%) [8]: 19% | Population Tubulin-Different-Phenotype (%) [8]: 76% | Total Cell Count [8]: 116 | Population Apoptotic (%) [9]: 84% | Population Fragmented Nuclei (%) [9]: 18% | Population Healthy Nuclei (%) [9]: 71% | Population Hoechst High Intensity Objects (%) [9]: 5% | Population Membrane Permeable-Phenotype (%) [9]: 1% | Population Mitochondria Different-Phenotype (%) [9]: 12% | Population Mitotic Cells (%) [9]: 15% | Population Normal (%) [9]: 94% | Population Pyknosed Nuclei (%) [9]: 10% | Population Tubulin-Different-Phenotype (%) [9]: 34% | Total Cell Count [9]: 138 | Population Apoptotic (%) [10]: 60% | Population Fragmented Nuclei (%) [10]: 31% | Population Healthy Nuclei (%) [10]: 52% | Population Membrane Permeable-Phenotype (%) [10]: 5% | Population Mitochondria Different-Phenotype (%) [10]: 5% | Population Mitotic Cells (%) [10]: 40% | Population Pyknosed Nuclei (%) [10]: 15% | Population Tubulin-Different-Phenotype (%) [10]: 56% | Total Cell Count [10]: 171 | Population Apoptotic (%) [11]: 84% | Population Fragmented Nuclei (%) [11]: 18% | Population Healthy Nuclei (%) [11]: 63% | Population Hoechst High Intensity Objects (%) [11]: 14% | Population Membrane Permeable-Phenotype (%) [11]: 0% | Population Mitochondria Different-Phenotype (%) [11]: 34% | Population Mitotic Cells (%) [11]: 15% | Population Normal (%) [11]: 85% | Population Pyknosed Nuclei (%) [11]: 18% | Population Tubulin-Different-Phenotype (%) [11]: 65% | Total Cell Count [11]: 122 | Population Apoptotic (%) [12]: 44% | Population Fragmented Nuclei (%) [12]: 50% | Population Healthy Nuclei (%) [12]: 41% | Population Hoechst High Intensity Objects (%) [12]: 3% | Population Membrane Permeable-Phenotype (%) [12]: 8% | Population Mitochondria Different-Phenotype (%) [12]: 8% | Population Mitotic Cells (%) [12]: 55% | Population Normal (%) [12]: 96% | Population Pyknosed Nuclei (%) [12]: 7% | Population Tubulin-Different-Phenotype (%) [12]: 67%
